Measurements pooled from the literature.
Lines come from different studies, so protocols differ.
Cell line: MCF7
Effect on: cell growth or viability

CCN(CC)CCCn1cccc1/C=N/NC(=O)Nc1cc2c(Nc3ccc(F)c(Cl)c3)ncnc2cc1O[C@H]1CCOC1
IC50 (MTT; 72 h): 2.49 µM

COc1cccc2c1C(=O)c1c(O)c3c(c(O)c1C2=O)C[C@@](O)(C(=O)CO)C[C@@H]3O[C@H]1C[C@H](N)[C@H](O)[C@H](C)O1
IC50 (SRB): 0.18 µM

O=C(N/N=C/c1cccn1CCCN1CCCCC1)Nc1cc2c(Nc3ccc(F)c(Cl)c3)ncnc2cc1O[C@H]1CCOC1
IC50 (MTT; 72 h): 1.32 µM

COc1cc([C@@H]2c3cc4c(cc3[C@@H](O[C@@H]3O[C@@H]5CO[C@@H](C)O[C@H]5[C@H](O)[C@H]3O)[C@H]3COC(=O)[C@H]23)OCO4)cc(OC)c1O
IC50 (MTT; 48 h): 32.8 µM

Oc1ccc(Br)cc1-c1nc2ccccc2[nH]1
IC50 (MTT; 48 h): 5.1 µM

COc1cc2ncnc(Nc3ccc(F)c(Cl)c3)c2cc1NC(=O)N/N=C/c1cccn1CCN1CCN(C)CC1
IC50 (MTT; 72 h): 1.85 µM

Fc1ccc(-c2nc3ccccc3[nH]2)cc1
IC50 (MTT; 48 h): 68 µM

CCCCc1ccc2[nH]c(NC(=O)OC)nc2c1
IC50 (CCK-8; 72 h): 0.0996 µM

COc1cc2ncnc(Nc3ccc(F)c(Cl)c3)c2cc1NC(=O)N/N=C/c1cccn1CCCN1CCCCC1
IC50 (MTT; 72 h): 2.81 µM

CC(C)Cc1ccc(-c2nn(-c3ccc(S(C)(=O)=O)cc3)cc2/C=N/N=c2\[nH]c(-c3ccc([N+](=O)[O-])cc3)cs2)cc1
IC50 (MTT; 48 h): 2.85 µM

O=C(NC(=S)N1CCCC1)c1ccc2ccccc2c1
IC50 (48 h): 3.62 µM

Clc1ccccc1-c1nc2ccccc2[nH]1
IC50 (MTT; 48 h): 69 µM

Oc1ccc(-c2ccc3ncnc(Nc4cccc(C(F)(F)F)c4)c3c2)cc1
IC50 (MTT; 24 h): 6.19 µM

COCO[C@H]1C[C@H]2OC(C)(C)OC[C@]23[C@@H]2[C@@H](CC[C@]3(O)C1)[C@@]1(OCOC)CC[C@H](CO)[C@@]1(C)C[C@H]2OCOC
IC50 (resazurin; 72 h): > 100 µM

COc1ccnc(-c2cc(OC)ccn2)c1
IC50 (MTT; 48 h): > 50 µM

FC(F)(F)c1cccc(Nc2ncnc3ccc(-c4ccc(Cl)cc4)cc23)c1
IC50 (MTT; 24 h): 12.3 µM

CC(=O)O[C@H]1C(=O)[C@@]2(C)[C@H]([C@H](OC(=O)c3ccccc3)[C@]3(O)C[C@H](OC(=O)[C@H](O)[C@@H](NC(=O)c4ccccc4)c4ccccc4)C(C)=C1C3(C)C)[C@]1(OC(C)=O)CO[C@@H]1C[C@@H]2O
IC50: 1 µg/mL

CSc1nc(/N=C/c2cccc(O)c2)n(-c2ccc(C(=O)O)cc2)n1
IC50 (MTT): 31.2 µM

O=C(/N=C1\S/C(=C\c2ccc(Cl)cc2)C(=O)N1C1CCCCC1)c1ccc2ccccc2c1
IC50 (48 h): 6.93 µM

C=CCn1c(-c2ccc(Cl)c(Cl)c2)nc2ccccc21
IC50 (MTT): 50 µM

CN(C)CCn1cccc1/C=N/NC(=O)Nc1cc2c(Nc3ccc(F)c(Cl)c3)ncnc2cc1O[C@H]1CCOC1
IC50 (MTT; 72 h): 4.82 µM

CC(C)NCC(O)COc1cc2ccccc2cc1OCC(O)CNC(C)C (stereo not shown)
IC50 (MTT; 72 h): > 75 µM

Oc1ccc(-c2csc(Nc3ccc4c(O)ncnc4c3)n2)cc1
IC50 (MTT): 7.43 µM

Cc1ccc2nc(-c3ccc([N+](=O)[O-])cc3)n(Cc3ccccc3Cl)c2c1
IC50 (MTT): 20.2 µM

Nc1ncnc2c1ncn2[C@@H]1O[C@H](CO)[C@@H](O)[C@H]1O
IC50 (WST-1; 48 h): 48.3 µM

CSc1nc(/N=C/c2cc(Br)ccc2O)n(-c2ccc(C(=O)O)cc2)n1
IC50 (MTT): 31.3 µM

FC(F)(F)c1cccc(Nc2ncnc3ccc(NCc4ccccc4)cc23)c1
IC50 (MTT; 24 h): 6.83 µM

Cc1ccc2nc(-c3ccc(Cl)cc3)n(Cc3ccccc3)c2c1
IC50 (MTT): 5.66 µM

O=[N+]([O-])c1ccc(S(=O)(=O)NN=Cc2cn(CCN3CCOCC3)c3ccccc23)cc1
IC50 (MTT; 48 h): 82 µM

CCOC(=O)/C=C1\S/C(=N\C(=O)c2ccc3ccccc3c2)N(C2CCCCC2)C1=O
IC50 (48 h): 14.9 µM

CCN(CC)CCn1cccc1/C=N/NC(=O)Nc1cc2c(Nc3ccc(F)c(Cl)c3)ncnc2cc1OC
IC50 (MTT; 72 h): 0.57 µM

O=c1cc(CO)occ1[O-].[Cl-].[W+4].c1cc[cH-]c1.c1cc[cH-]c1
IC50 (MTT): 590 µM

O=[N+]([O-])c1ccc(-c2nc3ccccc3[nH]2)cc1
IC50 (MTT; 48 h): 27.2 µM

COc1ccc(C(=O)O[C@@H]2CN3Cc4c(cc5c(c4OC)OCO5)[C@@]24C=C[C@H](OC)C[C@@H]34)cc1OC
IC50 (WST-1): 4.9 µM

CC(C)Cc1ccc(-c2nn(-c3ccc(S(C)(=O)=O)cc3)cc2/C=N\N=C2/NC(=O)CS2)cc1
IC50 (MTT; 48 h): 6.25 µM

COc1cccc2c1C(=O)c1c(O)c3c(c(O)c1C2=O)C[C@@](O)(C(=O)CO)C[C@@H]3O[C@H]1C[C@H](N)[C@H](O)[C@H](C)O1
IC50 (resazurin; 72 h): 0.24 µM

C=CCn1c(-c2ccc([N+](=O)[O-])cc2)nc2ccc(C)cc21
IC50 (MTT): 71.1 µM

Clc1ccc(C[n+]2cn(CCc3ccccc3)c3ccccc32)cc1
IC50 (MTT; 72 h): 13 µM

Oc1ncnc2cc(Nc3nc(-c4ccc(C(F)(F)F)cc4)cs3)ccc12
IC50 (MTT): 2.86 µM

COc1cccc2c1C(=O)c1c(O)c3c(c(O)c1C2=O)C[C@@](O)(C(=O)CO)C[C@@H]3O[C@H]1C[C@H](N)[C@H](O)[C@H](C)O1
IC50 (MTT): 3.39 µM

CC(C)C(=O)Nc1ccc([N+](=O)[O-])c(C(F)(F)F)c1
IC50 (CCK-8; 48 h): 39 µM

CS(=O)(=O)c1nc(N)n(-c2ccc(C(=O)O)cc2)n1
IC50 (MTT): 21.9 µM

O=C(N/N=C/c1cccn1CCN1CCOCC1)Nc1cc2c(Nc3ccc(F)c(Cl)c3)ncnc2cc1O[C@H]1CCOC1
IC50 (MTT; 72 h): 2.13 µM

COC(=O)/C=C1\S/C(=N\C(=O)c2ccc3ccccc3c2)N(C2CCCCC2)C1=O
IC50 (48 h): 14.3 µM

COc1cccc2c1C(=O)c1c(O)c3c(c(O)c1C2=O)C[C@@](O)(C(=O)CO)C[C@@H]3O[C@H]1C[C@H](N)[C@H](O)[C@H](C)O1
IC50 (MTT; 48 h): 0.06 µM

O=C1Nc2c(C(F)(F)F)cccc2C1(c1ccc(OC(F)(F)F)cc1)c1c(F)cc(O)cc1F (stereo not shown)
IC50 (resazurin; 24 h): 0.549 µM

CN1CCN(CCCn2cccc2/C=N/NC(=O)Nc2cc3c(Nc4ccc(F)c(Cl)c4)ncnc3cc2O[C@H]2CCOC2)CC1
IC50 (MTT; 72 h): 2.12 µM

Cc1ccc(-c2nn(-c3ccc(S(C)(=O)=O)cc3)cc2/C=N\N=c2/[nH]c(-c3ccc([N+](=O)[O-])cc3)cs2)cc1
IC50 (MTT; 48 h): 36 µM

COc1ccc(O)c(/C=N/c2nc(SC)nn2-c2ccc(C(=O)O)cc2)c1
IC50 (MTT): 27.3 µM
